Measured values as given in the array DNA melting data of Ke et al. (doi:10.1101/2024.01.08.574731).

What was measured:
[1] = melting temperature; fluorescence melt of hairpins on a sequencing array, two-state fit, raised by 9.35 °C to match UV melts; details: sodium 0.088 M
Procedure, shortened: (§1)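 Folding enthalpy and melting temperature were estimated with bootstrapped two-state fits and combined across four replicates by inverse-variance weighting, with fitted temperatures raised by 9.35 °C to match UV melts. The data were Cy3 fluorescence of library hairpins, with annealed Cy3 and quencher oligos, on a sequenced MiSeq flow cell in 50 mM Na-HEPES pH 8.0, 25 mM NaCl, imaged in 2.5 °C steps up to 60 °C and normalised to pre-quench Cy3 and control constructs.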

[2] = folding enthalpy; higher = less favourable; fluorescence melt of hairpins on a sequencing array, two-state fit; details: sodium 0.088 M
Procedure, shortened: as §1

Sequence | Tm [1] [°C] | folding enthalpy [2] [kcal/mol]
GGACGTCGAAAGACATCC (((.(((....))).))) | 47.3 | -26.5
GCACGAACGAAAGTTTGC (((..(((....)))))) | 33.5 | -17.1
GATCATTCCAATGATC ((((((....)))))) | 50.4 | -33.9
GTCCAACGAAAGTTTGAC (((.(((....))).))) | 42 | -27.7
GGACGTCGAAAGACCTCC (((.(((....))).))) | 41.2 | -22.3
GATGTGGGAAACCGCATC ((((.((....)).)))) | 51.9 | -46.4
GATCTATATCTAGATC ((((((....)))))) | 36.2 | -27.6
GAGCACGGAAACATGCTC (((((.(....).))))) | 45.4 | -35
GGGGGCGAAAGCCTCCCC ((((((....)))..))) | 61.4 | -11.5
GCCAGCGAAAGCTATGGC ((((((....)))..))) | 55.3 | -21.4
GTGACCGAAAGGTTCCAC ((((((....)))..))) | 33.2 | -9.64
GTACCTGGAAACAGGCAC ((.((((....)))).)) | 42.5 | -22.1
GCTGACGAAAGTCTCAGC ((((((....)))..))) | 40.9 | -20.9
GTTGTAGGAAACTACAGC (.(((((....))))).) | 42 | -25.8
GATGGGCCGAAAGGCATC (((..(((....)))))) | 34.8 | -9.87
GCCTTGCGAAAGCACAGC ((..(((....)))..)) | 45.1 | -7.49
GTGTGACGAAAGTCTCAC (((.(((....))).))) | 55.9 | -31.9
GTGCGCGAAAGCGACCAC ((((((....)))..))) | 43.8 | -10.4
GAGAACGGAAACGTTTTC ((.((((....)))).)) | 41.3 | -25.3
GCGACCGGAAACAGTCGC (((((.(....).))))) | 55.1 | -39.2
GTAGGTCGAAAGACTTAC (((.(((....))).))) | 47.9 | -27.3
GCGATTGGTCGC ((((....)))) | 52.1 | -23.4
GGGACAGGAAACTGTCTC (.(((((....))))).) | 51.1 | -28.1

Sequence | Tm [1] [°C] | folding enthalpy [2] [kcal/mol]
GCCTGTGGAAACGTAGGC ((((..(....)..)))) | 48.2 | -28
GACCTGGAAACAGGTC ((((((....)))))) | 61.4 | -40.6
GATCATACTATGATC ((((((...)))))) | 48.1 | -35.7
GAACGTGAAAACGTTC ((((((....)))))) | 58.1 | -34
GGGATGGGAAACTATCCC (((((.(....).))))) | 49.8 | -30.5
GATCCTTTGCAGGATC ((((((....)))))) | 52 | -30.6
GTCGAAGGAAACTTTGAC (((.(((....))).))) | 44.5 | -31.1
GTATCCCGAAAGGGCTAC (((.(((....))).))) | 41.3 | -22.5
GGGGCGGGAAACCGTCCC (((.(((....))).))) | 67.7 | -34.9
GATCGCTCGGGCGATC ((((((....)))))) | 69.2 | -38.6
GGTCGGGGAAACCTGGCC ((.(.((....)).).)) | 48.4 | -28.7
GTTTACGAAAGTAAAAAC ((((((....)))..))) | 29.5 | -12
GTATGGGAAACCATAC ((((((....)))))) | 50.8 | -36.9
GGTGGTCGAAAGACGACC (((.(((....))).))) | 56.8 | -38
GGCTCCGAAAGGACAGCC ((((((....)))..))) | 50.6 | -23.1
GCCCTGCGAAAGCCGCGC ((.(.((....)).).)) | 34.9 | -10.3
GTCGTCGCGAAAGCGGAC (((..(((....)))))) | 46.5 | -10.6
GCTGATGGAAACACCAGC ((((.((....)).)))) | 45.9 | -30.8
GGTAAGGGAAACCCTACC ((((.((....)).)))) | 40 | -24.3
GGACAAGGAAACCTGTCC (((((.(....).))))) | 47.2 | -31.4
GTACACGGAAACGTATAC (((.(((....))).))) | 33.6 | -23.8
GCGAAAGGAAACTTTCAC (.(((((....))))).) | 32.6 | -19.1
GCGGGGCGAAAGCCGAGC ((..(((....)))..)) | 66.2 | -24.9
